Assays:
[1] = target: full-length TDP1 (Homo sapiens, UniProt Q9NUW8); assay: TDP1 gel-based fluorescence assay in vitro; assay type: biochemical
[2] = target: TDP1 in HCT116 cell line (Homo sapiens, UniProt Q9NUW8); assay: Western blot for TDP1 degradation; assay type: cell-based; details: 5h 10 μM within 6 h, 5h 0.1-100 μM and 5i 10, 100 μM within 24 h
[3] = target: T1, full-length TDP2 (Homo sapiens, UniProt O95551); assay: TDP2 gel-based fluorescence assay in vitro; assay type: biochemical; details: ratio of IC50 values of TDP2 vs. TDP1
T1 sequence (O95551 1-362): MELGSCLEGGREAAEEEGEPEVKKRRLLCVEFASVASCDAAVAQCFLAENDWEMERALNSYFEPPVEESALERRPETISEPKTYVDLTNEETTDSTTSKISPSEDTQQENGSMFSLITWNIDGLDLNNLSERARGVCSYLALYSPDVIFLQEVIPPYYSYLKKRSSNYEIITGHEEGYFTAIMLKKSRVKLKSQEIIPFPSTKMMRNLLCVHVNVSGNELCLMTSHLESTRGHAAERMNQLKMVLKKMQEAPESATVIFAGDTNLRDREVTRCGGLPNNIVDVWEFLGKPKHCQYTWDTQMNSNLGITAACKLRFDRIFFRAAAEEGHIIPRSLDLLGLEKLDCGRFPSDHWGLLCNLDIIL

[4] = test system: HCT116 cell line; assay: Synergy assay with camptothecin; assay type: cell-based, human; details: HCT116, compound at 10 μM, 72 h cell viability
Procedure, shortened: (§1)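 HCT116 colon or U2OS osteosarcoma cells were seeded at 2 × 10³ cells per well and cultured for 72 h in medium containing the test compound together with camptothecin. Viability was read by CellTiter-Glo luminescence, and synergy was judged from these viability data.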

[5] = test system: U2OS cell line; assay: Synergy assay with camptothecin; assay type: cell-based, human; details: compound at 10 μM, 72 h cell viability
Procedure, shortened: as §1

Chain of full-length TDP1 (Q9NUW8 whole entry): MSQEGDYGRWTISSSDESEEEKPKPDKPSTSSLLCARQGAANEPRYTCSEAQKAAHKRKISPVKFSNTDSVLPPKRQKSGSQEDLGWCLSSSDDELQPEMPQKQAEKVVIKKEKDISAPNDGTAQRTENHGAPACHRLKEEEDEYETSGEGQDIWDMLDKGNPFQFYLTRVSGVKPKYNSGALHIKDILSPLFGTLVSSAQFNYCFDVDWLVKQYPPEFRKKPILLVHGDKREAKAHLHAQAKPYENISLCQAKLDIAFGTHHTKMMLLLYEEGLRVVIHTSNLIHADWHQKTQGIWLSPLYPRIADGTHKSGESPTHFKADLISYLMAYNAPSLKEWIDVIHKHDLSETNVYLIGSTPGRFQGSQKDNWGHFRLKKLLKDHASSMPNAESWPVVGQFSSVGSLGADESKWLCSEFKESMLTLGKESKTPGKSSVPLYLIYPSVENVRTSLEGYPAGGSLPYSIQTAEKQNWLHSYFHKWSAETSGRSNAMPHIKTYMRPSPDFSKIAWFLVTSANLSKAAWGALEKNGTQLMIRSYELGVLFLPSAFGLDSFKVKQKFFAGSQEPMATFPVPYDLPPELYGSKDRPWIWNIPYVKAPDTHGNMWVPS
Chain of TDP1 in HCT116 cell line (Q9NUW8 whole entry): as above

| Compound | TDP1 IC50 [1] | further results |
| --- | --- | --- |
| Cc1ncsc1-c1ccc(CNC(=O)[C@@H]2C[C@@H](O)CN2C(=O)[C@@H](NC(=O)COCCOCCOCCn2cc(COc3ccc(-c4nc5cc(-c6ccccc6)ccn5c4Nc4ccc(C(=O)O)cc4)cc3)nn2)C(C)(C)C)cc1 [Compound 5b, 4-((2-(4-((1-((S)-13-((2S,4R)-4-Hydroxy-2-((4-(4-methylthiazol-5-yl)benzyl)carbamoyl)pyrrolidine-1-carbonyl)-14,14-dimethyl-11-oxo-3,6,9-trioxa-12-azapentadecyl)-1H-1,2,3-triazol-4-yl)methoxy)phenyl)-7-phenylimidazo[1,2-a]pyridin-3-yl)amino)benzoic acid] | failed to exhibit TDP1 inhibitory potency within the range tested |  |
| CN(Cc1cn(Cc2ccc(-c3nc4cc(-c5ccccc5)ccn4c3Nc3ccc(C(=O)O)cc3)cc2)nn1)c1cccc2c1C(=O)N(C1CCC(=O)NC1=O)C2=O (stereo not shown) [Compound 5i, 4-((2-(4-((4-(((2-(2,6-Dioxopiperidin-3-yl)-1,3-dioxoisoindolin-4-yl)(methyl)amino)methyl)-1H-1,2,3-triazol-1-yl)methyl)phenyl)-7-phenylimidazo[1,2-a]pyridin-3-yl)amino)benzoic acid] |  | TDP1 degradation compared with GAPDH [2]: unable to observe degradation effects |
| O=C(COc1cccc2c1C(=O)N(C1CCC(=O)NC1=O)C2=O)NCCCCn1cc(-c2ccc(-c3nc4ccccn4c3Nc3ccc(C(=O)O)cc3)cc2)nn1 (stereo not shown) [Compound 5g, 4-((2-(4-(1-(4-(2-((2-(2,6-Dioxopiperidin-3-yl)-1,3-dioxoisoindolin-4-yl)oxy)acetamido)butyl)-1H-1,2,3-triazol-4-yl)phenyl)imidazo[1,2-a]pyridin-3-yl)amino)benzoic acid] | did not show TDP1 inhibitory potency within the range tested |  |
| O=C(COc1cccc2c1C(=O)N(C1CCC(=O)NC1=O)C2=O)NCCCCn1cc(COc2ccc(-c3nc4ccccn4c3Nc3ccc(C(=O)O)cc3)cc2)nn1 (stereo not shown) [Compound 5e, 4-((2-(4-((1-(4-(2-((2-(2,6-Dioxopiperidin-3-yl)-1,3-dioxoisoindolin-4-yl)oxy)acetamido)butyl)-1H-1,2,3-triazol-4-yl)methoxy)phenyl)imidazo[1,2-a]pyridin-3-yl)amino)benzoic acid] | did not show TDP1 inhibitory potency within the range tested |  |
| Cc1ncsc1-c1ccc(CNC(=O)[C@@H]2C[C@@H](O)CN2C(=O)[C@@H](NC(=O)COCCOCCOCCOCCn2cc(COc3ccc(-c4nc5cc(-c6ccccc6)ccn5c4Nc4ccc(C(=O)O)cc4)cc3)nn2)C(C)(C)C)cc1 [Compound 5c, 4-((2-(4-((1-((S)-16-((2S,4R)-4-Hydroxy-2-((4-(4-methylthiazol-5-yl)benzyl)carbamoyl)pyrrolidine-1-carbonyl)-17,17-dimethyl-14-oxo-3,6,9,12-tetraoxa-15-azaoctadecyl)-1H-1,2,3-triazol-4-yl)methoxy)phenyl)-7-phenylimidazo[1,2-a]pyridin-3-yl)amino)benzoic acid] | failed to exhibit TDP1 inhibitory potency within the range tested |  |
| O=C1CCC(N2C(=O)c3cccc(NCCc4cn(Cc5ccc(-c6nc7cc(-c8ccccc8)ccn7c6Nc6ccc(C(=O)O)cc6)cc5)nn4)c3C2=O)C(=O)N1 (stereo not shown) [Compound 5j, 4-((2-(4-((4-(2-((2-(2,6-Dioxopiperidin-3-yl)-1,3-dioxoisoindolin-4-yl)amino)ethyl)-1H-1,2,3-triazol-1-yl)methyl)phenyl)-7-phenylimidazo[1,2-a]pyridin-3-yl)amino)benzoic acid] |  | TDP1 selectivity [3]: 1.4 |
| O=C(COc1cccc2c1C(=O)N(C1CCC(=O)NC1=O)C2=O)NCCCCn1cc(COc2ccc(-c3nc4cc(-c5ccccc5)ccn4c3Nc3ccc(C(=O)O)cc3)cc2)nn1 (stereo not shown) [Compound 5d, 4-((2-(4-((1-(4-(2-((2-(2,6-Dioxopiperidin-3-yl)-1,3-dioxoisoindolin-4-yl)oxy)acetamido)butyl)-1H-1,2,3-triazol-4-yl)methoxy)phenyl)-7-phenylimidazo[1,2-a]pyridin-3-yl)amino)benzoic acid] | did not show TDP1 inhibitory potency within the range tested |  |
| O=C1CCC(N2C(=O)c3cccc(NCc4cn(Cc5ccc(-c6nc7cc(-c8ccccc8)ccn7c6Nc6ccc(C(=O)O)cc6)cc5)nn4)c3C2=O)C(=O)N1 (stereo not shown) [Compound 5h, 4-((2-(4-((4-(((2-(2,6-Dioxopiperidin-3-yl)-1,3-dioxoisoindolin-4-yl)amino)methyl)-1H-1,2,3-triazol-1-yl)methyl)phenyl)-7-phenylimidazo[1,2-a]pyridin-3-yl)amino)benzoic acid] |  | Synergy in combination with TOP1 inhibitor camptothecin (CPT) [4]: failed to show synergy; TDP1 degradation compared with GAPDH [2]: unable to observe degradation effects; Synergy in combination with TOP1 inhibitor camptothecin (CPT) [5]: failed to show synergy |
